Screening data from PubChem BioAssay.
CHOP inh – inhibitors of CHOP promoter induction, primary screen, cell-based, unfolded protein response, luciferase reporter | CHO-K1 CHOP-promoter luciferase, tunicamycin-induced, 15-18 h | inhibition, % at 10 µM | AID 2732, 2010 | 220,000 tested, 3.8% active;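 active = compounds that reduced the stress-induced luciferase reporter signal by more than about 70% of percent inhibition, limit read from the data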
pCIP destab – p/CIP-EGFP fusion destabilizers, primary screen, fluorescence, F442A cells | 16 h | Q05BA5 | decrease of EGFP signal, % at 10 µM | 290,000 tested, 0.01% active;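 active = EGFP signal decrease of at least 30% at 10 µM or well 3 SD below plate mean, unless failing retest; inactive = the rest, including hits failing retest or dose response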
Target sequence (Q05BA5 1-1403): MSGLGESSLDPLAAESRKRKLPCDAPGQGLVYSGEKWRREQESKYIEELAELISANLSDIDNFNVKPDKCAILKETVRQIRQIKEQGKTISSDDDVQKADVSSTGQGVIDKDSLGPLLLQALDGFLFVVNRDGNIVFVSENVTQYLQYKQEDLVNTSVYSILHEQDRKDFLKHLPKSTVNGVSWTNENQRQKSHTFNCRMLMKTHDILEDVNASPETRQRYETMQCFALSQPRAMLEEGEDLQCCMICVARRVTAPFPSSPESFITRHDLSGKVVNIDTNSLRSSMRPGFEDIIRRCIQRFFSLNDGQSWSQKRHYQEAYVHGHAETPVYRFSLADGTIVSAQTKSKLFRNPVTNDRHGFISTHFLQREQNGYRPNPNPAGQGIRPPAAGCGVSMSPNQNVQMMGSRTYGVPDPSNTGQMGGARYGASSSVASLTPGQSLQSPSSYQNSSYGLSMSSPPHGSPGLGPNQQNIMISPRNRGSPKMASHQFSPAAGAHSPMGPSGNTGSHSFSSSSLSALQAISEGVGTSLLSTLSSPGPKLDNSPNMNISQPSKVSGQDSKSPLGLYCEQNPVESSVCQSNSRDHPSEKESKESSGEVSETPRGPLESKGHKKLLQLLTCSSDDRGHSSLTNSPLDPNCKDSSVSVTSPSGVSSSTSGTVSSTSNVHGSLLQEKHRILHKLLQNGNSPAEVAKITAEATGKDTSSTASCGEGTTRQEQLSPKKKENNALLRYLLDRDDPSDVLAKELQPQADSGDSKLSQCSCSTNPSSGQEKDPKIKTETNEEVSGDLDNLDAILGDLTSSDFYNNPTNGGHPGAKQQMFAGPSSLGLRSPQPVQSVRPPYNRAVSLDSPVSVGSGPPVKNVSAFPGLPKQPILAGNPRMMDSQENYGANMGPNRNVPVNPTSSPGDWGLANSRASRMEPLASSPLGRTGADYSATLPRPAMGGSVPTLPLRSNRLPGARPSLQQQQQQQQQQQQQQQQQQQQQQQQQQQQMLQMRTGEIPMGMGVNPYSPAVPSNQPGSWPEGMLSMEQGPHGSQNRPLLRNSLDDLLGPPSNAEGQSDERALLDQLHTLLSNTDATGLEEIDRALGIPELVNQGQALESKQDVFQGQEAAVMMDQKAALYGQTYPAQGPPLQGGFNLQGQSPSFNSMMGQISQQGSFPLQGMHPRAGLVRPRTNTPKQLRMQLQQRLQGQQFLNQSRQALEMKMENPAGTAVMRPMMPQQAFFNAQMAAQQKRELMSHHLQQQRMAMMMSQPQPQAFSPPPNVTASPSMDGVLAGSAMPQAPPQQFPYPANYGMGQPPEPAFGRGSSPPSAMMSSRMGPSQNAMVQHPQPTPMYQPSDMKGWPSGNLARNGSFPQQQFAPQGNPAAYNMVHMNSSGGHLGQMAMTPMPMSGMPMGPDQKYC
B2AR ag – beta2AR agonists driving receptor internalization, primary screen, cell-based, FAP fluorogen, flow cytometry. Beta-2 adrenergic receptor (Homo sapiens), P07550. AID 504454, 2011. Am2.2-beta2AR cells. 340,000 tested, 0.43% active. response, % (concentration not given with the values);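 active = response above a set limit, near 3 SD of response in nonfluorescent compounds, cut at about 42% in these data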
UPR CHOP act – activators of apoptotic CHOP UPR arm, primary screen, cell-based, CHO-CHOP luciferase reporter, luminescence, uHTS. AID 449763, 2010. UPR activation; percent of tunicamycin response over DMSO baseline. 330,000 tested, 0.34% active. activation, % at 10 µM;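 active = at 10 µM dose, activation of 40% or more, normalized to positive control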
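Assay system: CHO cells with stable CHOP pathway luciferase reporter; Buffer or medium: F12 plus 10% serum; Times: 16-18 h cell attachment, then 6 h compound exposure, 37 °C; Signal: luciferase luminescence; Read-out basis: percent activation relative to tunicamycin control; Control set: tunicamycin high control, DMSO low control.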
UPR XBP1 act – activators of adaptive XBP1 UPR arm, primary screen, cell-based, CHO-XBP1 luciferase reporter, luminescence, uHTS; IRE1-XBP1 UPR activation; percent of tunicamycin response, DMSO as zero; 330,000 tested, 0.33% active; activation, % at 20 µM;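 active = versus positive control, 20 µM dose yields 30% or more activation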
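Material: CHO-XBP1 cells stably carrying IRE1-XBP1-driven luciferase reporter / Amount: 1000 cells per well / Compound: 20 µM, 1% DMSO / Times: 6 h treatment, 37 °C / Detection: luciferase luminescence / Measure: % activation of reporter signal versus tunicamycin and DMSO controls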
Dynein transport – inhibitors of GR-EGFP nuclear translocation, primary screen, dynein cargo transport inhibitor project, imaging, high-content, 3617.4 mouse cells | test concentration mostly 20 µM; stimulated with dexamethasone, 1 µM; hits give low values | z-score, hits read low | 220,000 tested, 0.47% active | AID 1381, 2008;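 active = plate z-score of nuclear minus cytoplasmic receptor signal below a set negative limit, without overly bright fluorescence or cell loss, cut at about -3.5 in these data, passing the limit was not always enough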;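 note: z-score of nuclear minus cytoplasmic ring GR-EGFP intensity difference per well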
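Schedule: 48 h induction, then 1 h compound, then 30 min agonist, 37 °C. Buffer or medium: tetracycline-free induction medium containing charcoal-stripped FBS. Reagent: 1.0 µM final dexamethasone stimulus. Evaluation: nuclear versus cytoplasmic GR-EGFP signal, averaged per well. Signal: high-content fluorescence imaging after fixation.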
CHOP confirm – retest of CHOP induction inhibitors, confirmation, cell-based | shares compounds with CHOP inh | CHO-CHOP promoter luciferase reporter, tunicamycin-induced, luminescence | inhibition, % at 10 µM | 2,100 tested, 45% active;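 active = mean of three repeat readings of reporter signal inhibition above a set limit, cut at about 70% in these data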
Large screens that a line does not name were inactive (follow-up assays come after a bar, where shown). The entries come from a sample that favours hits as a whole.

COc1ccccc1-c1cc(C(F)(F)F)nc(S(=O)(=O)CCCC(=O)Nc2cc(C)on2)n1	CHOP inh 108 | CHOP confirm 125
O=C(O)c1ccc(COc2ccccc2C=C2C(=O)c3ccccc3C2=O)cc1	none
CCN1C(=O)CC(C(=O)Nc2ccc(F)cc2)SC1=Nc1ccc2c(c1)OCO2 (stereo unspecified)	none
Cc1ccccc1OCC(=O)Nc1sc(C(=O)Nc2cccc(C)c2C)c(C)c1C#N	none
FC(F)(F)c1nc(Sc2ncccc2C(F)(F)F)n[nH]1	none
COCCn1c(=NC(=O)c2cc3ccccc3oc2=O)sc2cc(S(N)(=O)=O)ccc21	CHOP inh 101 | CHOP confirm inactive
COc1ccc(C(=O)NCCS(=O)(=O)N2CCN(Cc3ccccc3)CC2)cc1	none (no result: CHOP inh, pCIP destab, Dynein transport)
C=CCOC(=O)C1=C[C@@H](c2coc3ccccc3c2=O)[C@H](CCCO)[C@@H](OCC)O1	none
CCc1cccc(CC)c1NC(=S)N1CCn2cccc2C1c1cccnc1 (stereo unspecified)	none
C=C1CCN([C@H](C(=O)NCc2ccc(Cl)cc2)C(C)C)S(=O)(=O)c2ccccc21	none
CCC(C)[C@H]1CNC(=S)N1CCc1cccc2ccccc12 (stereo partly specified)	none
Cc1cc(C)c(C(=O)CN2C(=O)NC3(CCCCCC3)C2=O)cc1C	none
COc1ccccc1NS(=O)(=O)c1cccc(NC(=O)Nc2cccc(Cl)c2)c1	CHOP inh 101 | CHOP confirm inactive
O=C1c2cc(O)c(O)cc2S(=O)(=O)C1c1ccccc1 (stereo unspecified)	none (no result: CHOP inh, pCIP destab, Dynein transport)
Cc1ccccc1NC(=O)CSc1nc(N)c(C#N)c(-c2cccs2)c1C#N	CHOP inh 105 | CHOP confirm inactive
CCN(C(=O)COC(=O)/C=C/c1ccco1)C1CCCCC1	none (no result: CHOP inh, pCIP destab, Dynein transport)
CC(=O)/C=C\c1cn(-c2ncc(C(F)(F)F)cc2Cl)c2ccccc12	none
CCOC(=O)c1c(C)oc2c1c(C=NCC1CCCO1)c(O)c1ccccc12 (stereo unspecified)	none (no result: UPR CHOP act, UPR XBP1 act)
CCOc1ccc(/C=C2\SC(=O)N(c3ccc(O)cc3)C2=O)cc1OC	CHOP inh 105 (no result: B2AR ag) | CHOP confirm inactive
CC(C)(C)OC(=O)N1CCC(c2cc(=O)n3[nH]cc(C(=O)Nc4ccc(F)c(Cl)c4)c3n2)CC1	none
CCc1cc(-c2n[nH]c(C)c2Oc2ccc(C(C)C)cc2)c(O)cc1O	CHOP inh 113 | CHOP confirm 114
CCCCN1C(=O)C2(NNc3ccccc3O2)c2ccccc21 (stereo unspecified)	CHOP inh 103 | CHOP confirm inactive
COc1ccc(N=c2ssnc2Cl)cc1	CHOP inh 109, Dynein transport -3.8 | CHOP confirm inactive
CCn1cc([N+](=O)[O-])c(C(=O)N2N=C(c3ccc(Cl)c(Cl)c3)CC2c2ccccc2O)n1 (stereo unspecified)	CHOP inh 101 | CHOP confirm 78
COc1oc(-c2ccc(Cl)cc2)nc1C(F)(F)F	CHOP inh 103 | CHOP confirm 71
O=S(=O)(Nc1ccc(N2CCCCC2)cc1)c1ccc(F)c(F)c1	CHOP inh 100 | CHOP confirm inactive
Nc1cc(=O)[nH]c(SCCSc2ccccc2)n1	none (no result: CHOP inh, Dynein transport)
CCOC(=O)c1ccc(N=c2ssnc2Cl)cc1	CHOP inh 98 | CHOP confirm inactive
Oc1ccc(/C=N/N2CCN(C3c4ccccc4-c4ccccc43)CC2)c(O)c1	CHOP inh 100 | CHOP confirm 112
COc1ccc(N=Cc2sc3ccccc3c2Cl)cc1	none
CC(=O)Nc1ccc2[nH]c3ccccc3c2c1	none
